Read-outs that look alike come from different tables or passages of the source.
Experiments:
POST complex = assay: EF4-mediated back-translocation assay; format: biochemical, E. coli; conditions: 5 μM Evn
Outline: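 POST complex formed from initiation and ternary complexes plus EF-G (0.2:1 to ribosomes) and 1 mM GTP, 37 °C, 10 min, then sucrose-cushion purified. 0.1 μM POST premixed with 0.15 μM tRNAfMet was stopped-flow mixed with 3 μM EF4, 0.5 mM GDPNP and test compound at 0–5 μM (final). Proflavin excitation 460 nm, 495 nm long-pass. Traces fit to a three-step back-translocation kinetic model.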

S. faecalis TetM = assay: Malachite green rdGTPase assay, TetM; format: biochemical; conditions: for effect on rdGTPase activity of TetM: E. coli 70S ribosomes, 1 μM ThS or 5 μM MiC (Figure 2B)
[1] = test system: IF2-dependent 70SIC formation; assay: IF2-dependent 70SIC formation light scattering assay; format: biochemical, E. coli
Outline: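 Stopped-flow light scattering at 436 nm excitation with a 455 nm cut-off filter. It was premixed with test compound (0–5 μM), then rapidly mixed with 0.3 μM 50S subunits. All concentrations are final after mixing.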

E. coli BipA = assay: Malachite green rdGTPase assay, BipA; format: biochemical; conditions: for effect on rdGTPase activity of BipA: E. coli 70S ribosomes, 1 μM ThS or 5 μM MiC (Figure 2D); for effect on rdGTPase activity of BipA, ribosomes lacking L7/L12: E. coli 70SΔL7/L12 ribosomes, 12 hours at 20 °C (Figure 2I)
Tet(O) = assay: rdGTPase assay, Tet; format: biochemical; conditions: data not shown
PRE complex = assay: EF-G catalysed translocation assay; format: biochemical; conditions: 10 μM Evn, E. coli fMetPhe-tRNAPhe(Prf16/20)
Outline: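 Initiation complex: ribosomes (2 μM), MFK mRNA (8 μM), IF1/IF2/IF3 (3 μM each), 1 mM GTP, [35S]fMet-tRNAfMet (3 μM), 25 min, buffer A pH 7.5, 37 °C. Combined with EF-Tu ternary complex for 45 sec. PRE complex sucrose-cushion purified (20 mM Mg2+). 0.1 μM PRE ± test compound stopped-flow mixed with 5 μM EF-G, 1 mM GTP. Proflavin excitation 460 nm, 495 nm long-pass. Double-exponential fits.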

[2] = test system: E. coli lysate-based system; assay: In vitro coupled transcription-translation assay; format: biochemical; conditions: read-out: IC50, in vitro transcription-translation (synthesis of GFP); E. coli in vitro coupled transcription-translation system (Figure S3)
Outline: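 Coupled transcription-translation in an E. coli lysate-based system, run with or without test compound. GFP fluorescence was scanned with a blue laser module, and the images were quantified.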

E. coli EF-GΔG′ = assay: Malachite green rdGTPase assay, EF-GΔG′; format: biochemical
E. coli EF4 = assay: Malachite green rdGTPase assay, EF4; format: biochemical; conditions: for effect on rdGTPase activity of EF4: E. coli 70S ribosomes, 1 μM ThS or 5 μM MiC (Figure 2C); for effect on rdGTPase activity of EF4, ribosomes lacking L7/L12: E. coli 70SΔL7/L12 ribosomes, 12 hours at 20 °C (Figure 2H)
E. coli EF-G = assay: Malachite green ribosome-dependent GTPase; format: biochemical; conditions: for effect on rdGTPase activity of EF-G, ribosomes lacking L7/L12: E. coli 70SΔL7/L12 ribosomes, 12 hours at 20 °C (Figure 2G)
[3] = E. coli 70S ribosomes, 1 μM ThS or 5 μM MiC (Figure 2F)
[4] = E. coli 70S ribosomes, 1 μM ThS or 5 μM MiC (Figure 2A)

Structure (SMILES)	IC50 [2]	effect on rdGTPase activity of TetM (S. faecalis TetM)	effect on rdGTPase activity of BipA (E. coli BipA)	effect on rdGTPase activity of BipA, ribosomes lacking L7/L12 (E. coli BipA)	effect on rdGTPase activity of EF-GΔG′ (E. coli EF-GΔG′; [3])	effect on rdGTPase activity of EF4 (E. coli EF4)	effect on rdGTPase activity of EF4, ribosomes lacking L7/L12 (E. coli EF4)	effect on rdGTPase activity of EF-G (E. coli EF-G; [4])	effect on rdGTPase activity of EF-G, ribosomes lacking L7/L12 (E. coli EF-G)	further results
COC[C@H]1O[C@@H](O[C@@H]2OC[C@@H]3O[C@@]4(OC[C@@H](OC(=O)c5c(C)cc(O)cc5O)[C@@H]5OCO[C@H]54)O[C@H]3[C@H]2O)[C@@H](OC)[C@@H](O)[C@@H]1O[C@@H]1O[C@H](C)[C@H](OC)[C@H](O[C@@H]2O[C@H](C)[C@H]3O[C@]4(C[C@@H](O)[C@H](O[C@H]5C[C@@H](O[C@H]6C[C@](C)([N+](=O)[O-])[C@@H](OC)[C@H](C)O6)[C@H](OC(=O)c6c(C)c(Cl)c(O)c(Cl)c6OC)[C@@H](C)O5)[C@@H](C)O4)O[C@]3(C)[C@@H]2O)[C@H]1O [Evn, evernimicin]	~2000 nM									effect on EF4-catalyzed component of back-translocation (POST complex): completely abolished; effect on rdGTPase activity of Tet(M) (S. faecalis TetM; increasing concentrations of Evn (Figure 5D)): little or no effect; effect on IF2-dependent light scattering (70SIC formation) ([1]; 5 μM Evn): almost all IF2-dependent light scattering was abolished; Ki ([1]; read-out: apparent Ki for inhibition of IF2-dependent 70SIC formation, reciprocal of IF2-dependent light scattering increase at 1 sec vs. Evn concentration): 1800 ± 200 nM; IC50 (E. coli BipA; read-out: IC50, inhibition of BipA rdGTPase, E. coli 70S ribosomes (Figure 5E)): ~20000 nM; effect on rdGTPase of Tet(O) (Tet(O)): does not inhibit; apparent rate constant of translocation, Step 2 (PRE complex; control 1.3 ± 0.1 s^−1): 3.5 ± 0.2 s⁻¹; apparent rate constant of translocation, Step 1 (PRE complex; control 20.7 ± 0.6 s^−1): 28.1 ± 0.7 s⁻¹; effect on rdGTPase activity of IF2 (E. coli IF2; increasing concentrations of Evn (Figure 5A)): strongly inhibits; IC50 (E. coli IF2; read-out: IC50, inhibition of IF2 rdGTPase, E. coli 70S ribosomes (Figure 5A)): ~7000 nM; effect on rdGTPase activity of EF-GΔG′ (E. coli EF-GΔG′; increasing concentrations of Evn (Figure 5C)): little or no effect; IC50 (E. coli EF4; read-out: IC50, inhibition of EF4 rdGTPase, E. coli 70S ribosomes (Figure 5F)): ~3000 nM; effect on rdGTPase activity of EF-G (E. coli EF-G; increasing concentrations of Evn (Figure 5B)): little or no effect
C/C=C(\NC(=O)c1csc(-c2csc(-c3ccc4c(n3)-c3csc(n3)[C@H]([C@@H](C)O)NC(=O)c3csc(n3)[C@H](C(C)C)NC(=O)c3csc(n3)/C(=C/C)NC(=O)[C@H]([C@@H](C)O)NC(=O)c3csc-4n3)n2)n1)C(=O)NC[C@@H](C)O [MiC, micrococcin]	~3000 nM	inhibited	inhibited	inhibited	inhibit, rather than stimulate	inhibited	inhibited	enhanced	inhibited	
C=C(NC(=O)C(=C)NC(=O)c1csc(C2=N[C@@H]3c4csc(n4)[C@H]4NC(=O)c5csc(n5)[C@H]([C@](C)(O)[C@@H](C)O)NC(=O)[C@H]5CSC(=N5)/C(=C/C)NC(=O)[C@H]([C@@H](C)O)NC(=O)c5csc(n5)[C@]3(CC2)NC(=O)[C@H](C)NC(=O)C(=C)NC(=O)[C@H](C)NC(=O)[C@H]([C@@H](C)CC)N[C@@H]2C=Cc3c([C@H](C)O)cc(nc3[C@H]2O)C(=O)O[C@@H]4C)n1)C(N)=O [ThS, thiostrepton]	~3000 nM	inhibited	inhibited	inhibited	inhibited	inhibited	inhibited	inhibited	inhibited	effect on rdGTPase activity of IF2 (E. coli IF2; E. coli 70S ribosomes, 1 μM ThS or 5 μM MiC (Figure 2E)): inhibited
